Source: PubChem (several laboratories)
A selection: hits, their analogues and other compounds. The true share with any hit is near 3.6%.
UCH37 DUB inh: blocks the human deubiquitinase UCH37. Q9Y5K5. purified proteasome/UCH37, Ub-AMC cleavage fluorescence. inhibition, % (no concentration beside the values). 330,000 tested, 0.33% active;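 active = mean inhibition over replicate wells above about 20%, limit read from the data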;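 also: 0% = compound-free wells with enzyme and 100% = wells lacking proteasome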
Target sequence (Q9Y5K5 whole entry, looked up): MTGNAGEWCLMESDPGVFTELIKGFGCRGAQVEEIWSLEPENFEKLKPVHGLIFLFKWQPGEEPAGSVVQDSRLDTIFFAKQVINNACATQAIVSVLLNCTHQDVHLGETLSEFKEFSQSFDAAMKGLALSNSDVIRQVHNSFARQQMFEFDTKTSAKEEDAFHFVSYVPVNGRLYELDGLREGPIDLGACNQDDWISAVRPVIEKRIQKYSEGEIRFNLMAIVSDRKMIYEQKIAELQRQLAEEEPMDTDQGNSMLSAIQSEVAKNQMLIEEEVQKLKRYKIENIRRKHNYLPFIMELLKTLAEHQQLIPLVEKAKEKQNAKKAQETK
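Material: Human UCH37 enzyme supplied as purified proteasome complex | Schedule: 30 min preincubation with enzyme, 25 min cleavage at room temperature | Detection: AMC fluorescence 355/460 nm | Measure: % inhibition of Ub-AMC cleavage fluorescence | Controls: Wells without proteasome as full block, compound-free enzyme plus substrate as uninhibited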
NR3A LBD binder: NR3A (human) ligand-binding domain modulation; NR3A LBD differential scanning fluorimetry, Tm shift; 0% = protein alone, 100% = glycine-bound protein; Tm shift relative to glycine control, % at 25 µM; 340,000 tested, 2.5% active;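 active = melting temperature shift of at least 10% of the positive control shift, at one fixed dose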
SENP1 FRET inh: SENP1 (human) catalytic domain inhibition; Q9P0U3; recombinant SENP1 catalytic domain, CyPet-SUMO1-YPet FRET cleavage; inhibition, % at 10 µM; 360,000 tested, 0.21% active; AID 624204;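 active = inhibition at least 30% at 10 µM, raw YFP signal under a set limit, fluorescence ratio 0.5 to 1.5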;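 also: 0% = enzyme with DMSO and 100% = no enzyme wells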
Target sequence (Q9P0U3 419-644 limits assumed): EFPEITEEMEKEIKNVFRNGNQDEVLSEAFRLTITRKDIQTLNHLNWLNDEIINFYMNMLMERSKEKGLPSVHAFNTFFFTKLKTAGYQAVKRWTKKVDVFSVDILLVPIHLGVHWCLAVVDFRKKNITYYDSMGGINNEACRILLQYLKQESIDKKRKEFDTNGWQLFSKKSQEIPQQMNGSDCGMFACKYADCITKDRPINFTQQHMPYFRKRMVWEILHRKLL
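Test system: hSENP1 catalytic domain, recombinant; Amount: 20 pM final SENP1 enzyme; Medium: Tris pH 8 buffer plus EDTA, NaCl, BME, BSA, NP40, catalase; Schedule: 50 min enzyme reaction, room temperature, light-protected; Technique: FRET fluorescence in CFP and YFP emission channels; Controls: no-enzyme wells low, DMSO-plus-enzyme wells high control.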
ATG4B inh: blocks human ATG4B protease cleavage of LC3 substrate | ATG4B cleavage of LC3-PLA2, NBD-HPC fluorescence, 1 h | inhibition, % at 8.33 µM | 340,000 tested, 0.51% active; in the data active = inhibition above about 40%
NadD block: NadD (S. aureus) enzyme inhibition | 360,000 tested, 0.78% active | purified NadD enzyme, colorimetric absorbance read-out | inhibition, % at 20 µM | AID 602399; in the data active = inhibition above about 26%
Active calls of the source: *; x = not tested or not shown.

SMILES | UCH37 DUB inh | NR3A LBD binder | SENP1 FRET inh | ATG4B inh | NadD block
Cc1nn(C)c(C(=O)Nc2ccc3c(c2)OCO3)c1[N+](=O)[O-] | 4 | 1 | -2 | -3 | -2
O=C(O)c1ccc(C=NNC(=O)C2CC2(c2ccccc2)c2ccccc2)cc1 (stereo not given) | 1 | x | x | x | x
Fc1ccc(CNc2nc(-c3ccccc3)nc3ccccc23)cc1 | 0 | 21* | -2 | 14 | 4
COCC(=O)OCC(=O)N1N=C(c2ccc(Cl)cc2)CC1c1ccco1 (stereo not given) | 4 | 0 | -4 | -2 | -4
COc1ccc(-c2nc(-c3ccc(NC(=O)c4ccncc4)cc3)no2)cc1OC | -1 | 12* | -8 | 3 | -9
N#CC1=C(N)NC(SCc2ccc(Br)cc2)=C(C#N)C12CCCCC2 | 4 | 11* | -2 | 6 | 1
O=c1nc(Nc2ccccc2)sc2ccc([N+](=O)[O-])cc12 | x | 20* | 2 | 19 | 2
CCO/C(=C/c1sc2ccc(OC)cc2[n+]1CCCS(=O)(=O)[O-])CC | 21* | 1 | -3 | -1 | 2
CC(=NNc1ccc(Cl)c(C(=O)O)c1)c1ccccn1 | 9 | x | x | x | x
CC(CC(=O)Nc1ccccc1Cl)=NNC(=O)C(=O)NCCO | 2 | x | x | x | x
CC(=NNC(=O)c1cccnc1)c1nnn(-c2nonc2N)c1C | 3 | x | x | x | x
C=CCN1C(=O)CSC1=NN=Cc1cccc([N+](=O)[O-])c1 | 2 | x | x | x | x
O=C(Nc1ccccc1Cl)Nc1ccccc1Cl | 5 | -3 | 0 | -3 | -7
O=c1c2cnn(-c3ccccc3)c2nnn1N=Cc1cccnc1 | 3 | x | x | x | x
CC1(C)N([O-])C(c2ccccc2)=C[N+](=O)C1(C)C | 8 | 681* | 2 | 7 | -2
O=c1[nH]c(C2CCN(S(=O)(=O)Cc3ccccc3)CC2)nc2c1nnn2Cc1ccccc1 | 1 | -6 | 1 | -5 | 0
Cc1ccc(NC(=O)c2ccc(NN=Cc3cccc(O)c3)c([N+](=O)[O-])c2)cc1 | 9 | x | x | x | x
Cn1c(NC(=O)/C=C/c2ccc(Cl)c(Cl)c2)cc(=O)n(C)c1=O | x | 16* | 1 | 32 | -2
Cc1cc(C=Nn2cnnc2)c(C)n1-c1cccc(C(=O)O)c1 | 5 | x | x | x | x
Oc1oc(-c2ccccc2)nc1C=Nc1ccccc1 | 4 | -32 | -65 | 5 | 3
COc1ccc(NC(=O)c2cccs2)cc1 | 2 | -18 | 0 | 3 | 1
CC1CCCC(C)N1N=Cc1ccccc1Br (stereo not given) | 2 | x | x | x | x
COC(=O)[C@H](CCSC)NC(=O)Nc1cc(C)ccc1C | 4 | 2 | -1 | -2 | 5
CCOC(=O)c1ccc(NC(=O)Cn2nnc(-c3ccccc3C)n2)cc1 | 0 | 13* | 1 | -4 | -9
O=C(Cc1cccc2ccccc12)NN=Cc1ccc(OC(=O)/C=C/c2ccco2)cc1 | 1 | x | x | x | x
SMILES | UCH37 DUB inh | NR3A LBD binder | SENP1 FRET inh | ATG4B inh | NadD block
CC(=O)Nc1ccc(S(=O)(=O)N(C)CC(=O)OCC(=O)c2ccc[nH]2)cc1 | 1 | -1 | 15 | 6 | -1
Cc1cc(C)nc(NN=Cc2c[nH]c3ccccc23)n1 | 9 | x | x | x | x
CC12CCC(C(=O)Nc3ccccc3Br)(CC1=NO)C2(C)C (stereo not given) | 5 | x | x | x | x
COc1ccc(NC(=O)/C=C/c2ccccc2)c([N+](=O)[O-])c1 | 3 | -1 | 7 | -2 | -2
CCCn1c(C)cc(-c2csc(N)n2)c1C | 0 | -1 | 2 | 14 | 30
C=CCc1cccc(/C=N/NC(=O)CCCNc2ccc(C)cc2)c1O | x | 12* | -2 | -13 | -2
C/C(C=NNC(=O)c1cccc([N+](=O)[O-])c1)=C\c1ccccc1 | 4 | x | x | x | x
CCOC(=O)c1c(O)c2ccccc2n(-c2ccccc2)c1=O | 6 | 11* | 2 | 7 | -3
O=C(Nc1cccnc1)Nc1cc(Cl)cc(Cl)c1 | 4 | 21* | 2 | 7 | -7
Cc1ccc(C(=O)Oc2ccc(/C=C3\C(=N)N4N=C(N5CCOCC5)SC4=NC3=O)cc2)cc1 | 2 | -34 | -8 | -3 | 40*
Nc1nn2cc(-c3ccc(Br)cc3)nc2c2ccccc12 | x | 27* | 0 | 12 | 5
O=C(O)c1ccccc1-c1ccccc1C(=O)NNc1ccccc1 | 1 | 14* | 1 | -5 | 4
Nc1cc(Cl)nc(N/N=C/c2ccc([N+](=O)[O-])cc2)n1 | x | 21* | -2 | 32 | -2
COc1cc(Cl)c(C)cc1NC(=O)CSC1=NCCS1 | 3 | 20* | 0 | 1 | -8
COc1cccc(NC(=O)CN(C)CC(=O)NCC(=O)Nc2ccc(F)cc2)c1 | -2 | 19* | -3 | -1 | -1
COc1ccc(Cl)cc1C(=O)NC(=S)Nc1nc(C)cc(C)n1 | 1 | -1 | 5 | -5 | 4
CCn1cc(C(=O)O)c(=O)c2cc(F)c(NN=Cc3ccccc3)cc21 | -21 | x | x | x | x
CCOC(=O)C(C#N)=NNc1ccccc1C#N | 12 | x | x | x | x
Cc1cc(C)nc(SCC(=O)N/N=C/c2cc(C)n(-c3ccccc3C)c2C)n1 | x | 11* | -4 | -8 | 3
COC(=O)c1ccc(NC(=O)C(=O)N2CCN(C(=S)NCCc3ccccc3)CC2)cc1 | 2 | 15* | 2 | 0 | -3
CN(C)C=Nc1cc(=O)n(C)c(=O)n1CC1CC1 | 1 | x | x | x | x
CCOc1cc(/C=N/NS(=O)(=O)c2ccccc2)ccc1OS(=O)(=O)c1ccc(C)cc1 | x | 20* | 0 | -11 | 11
Cc1ccc(C)c(NC(=S)NC(NC(=O)Cc2ccccc2)C(Cl)(Cl)Cl)c1 (stereo not given) | 2 | 20* | 1 | 4 | -3
CC1=Nc2ccccc2/C1=C\c1nc(-c2ccc(C(F)(F)F)cc2)oc1O | 7 | 27* | -24 | 6 | -4
COc1ccc(/C=N/NC(=O)Cc2csc(Nc3cccc(C(F)(F)F)c3)n2)cc1C | x | 22* | -1 | -5 | 14
SMILES | UCH37 DUB inh | NR3A LBD binder | SENP1 FRET inh | ATG4B inh | NadD block
CN1CCN(CCC(=O)NN=Cc2ccccn2)CC1 | 2 | x | x | x | x
CCCOP(=O)(OCCC)c1c([N+](=O)[O-])cc(C(F)(F)F)cc1[N+](=O)[O-] | 2 | 11* | 4 | 9 | -1
CSc1nc(N)nc(SCC(=O)Nc2ccc(Cl)cc2)c1C#N | 4 | 29* | 0 | 1 | -5
CCn1cc(C=NNS(=O)(=O)c2ccc(OC)cc2)c(C)n1 | 2 | x | x | x | x
O=C(NN=Cc1ccc(Br)s1)c1ccccn1 | 7 | x | x | x | x
NC(=NN=Cc1cccc(O)c1)c1nonc1N | 7 | x | x | x | x
